Data reported in publication PMC3114641 (ACS medicinal chemistry letters, 2011).
Like-named read-outs stand apart in the source and are kept apart here. Each block holds one molecule with its values, some of them ahead of it.

Experiments:
[1] = molecular target: T1, chicken riboflavin binding protein (RfBP) (Gallus gallus, UniProt P02752); test: Isothermal titration calorimetry; settings: ITC; for KD: KD = 1/KA
T1 sequence (P02752 18-238): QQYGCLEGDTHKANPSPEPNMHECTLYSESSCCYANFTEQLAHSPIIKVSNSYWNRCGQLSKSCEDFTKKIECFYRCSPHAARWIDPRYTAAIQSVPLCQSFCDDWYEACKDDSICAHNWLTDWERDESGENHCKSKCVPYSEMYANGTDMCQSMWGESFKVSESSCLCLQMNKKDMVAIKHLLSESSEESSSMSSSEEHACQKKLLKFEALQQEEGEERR

[2] = molecular target: T2, RfBP (Gallus gallus, UniProt P02752); test: SPR solution competition: inhibition of RfBP adsorption to RF; type: binding, chicken
T2 sequence (P02752 18-238): T1 sequence (P02752 18-238)

[3] = molecular target: RfBP; settings: fluorescence quenching, cited from earlier work
[4] = molecular target: T2, RfBP; test: SPR direct binding of RfBP to ligand 1 immobilized on CM5 sensor chip; set-up: species or system chicken
Summary of the method: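 Chicken RfBP was injected at 33.0 to 3.70 μM in HBS-EP buffer (pH 7.4) over a CM5 chip with an immobilized riboflavin-linker conjugate. Sensorgrams were fitted globally to a 1:1 Langmuir model to give kon and koff, and KD was derived from these kinetics. KD was also obtained by Scatchard analysis of bound RfBP against RfBP concentration.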

[5] = PBS pH 7.4, 25°C, calculated estimate
[6] = PBS pH 7.4, 25°C, calculated estimate (Table 2)
[7] = 0.1M NaAc pH 4.0, 25°C, calculated estimate
[8] = 0.1M Phosphate pH 7.4, 25°C, calculated estimate
[9] = 0.1M Tris pH 9.0, 25°C, calculated estimate

SMILES: CN(C)CCCN1c2ccccc2Sc2ccc(Cl)cc21 [Chlorpromazine, chlorpromazine]
binding affinity towards the RfBP [1]: no binding affinity
KD ([1]; PBS pH 7.4, 25°C): No Binding Observed

SMILES: OCCN1CCN(CCCN2c3ccccc3Sc3ccc(Cl)cc32)CC1 [Perphenazine, perphenazine]
binding affinity towards the RfBP [1]: no binding affinity
KD ([1]; PBS pH 7.4, 25°C): No Binding Observed

Continued, in another order:

n (binding stoichiometry) ([1]; PBS pH 7.4, 25°C): 1.08 ±0.07
ΔH ([1]; PBS pH 7.4, 25°C): -11.5 ± 1.72 kcal/mol
ΔG [1, 5]: -9.85 kcal/mol
ΔS [1, 6]: −0.02 kJ mol^−1 K^−1
SMILES: Cc1cc2nc3c(=O)[nH]c(=O)nc-3n(C)c2cc1C [Lumiflavin, lumiflavin]

n (binding stoichiometry) ([1]; 0.1M NaAc pH 4.0, 25°C): 0.70±0.04
ΔH ([1]; 0.1M NaAc pH 4.0, 25°C): -24.07 ± 2.49 kcal/mol
ΔG [1, 7]: -9.99 kcal/mol
ΔS [1, 7]: -0.0478 kcal/mol
n (binding stoichiometry) ([1]; 0.1M Phosphate pH 7.4, 25°C): 0.81±0.03
ΔH ([1]; 0.1M Phosphate pH 7.4, 25°C): -19.6 ± 1.36 kcal/mol
ΔG [1, 8]: -11.1 kcal/mol
ΔS [1, 8]: -0.0287 kcal/mol
n (binding stoichiometry) ([1]; 0.1M Tris pH 9.0, 25°C): 0.82±0.03
ΔH ([1]; 0.1M Tris pH 9.0, 25°C): -23.7 ± 2.15 kcal/mol
ΔG [1, 9]: -10.2 kcal/mol
ΔS [1, 9]: -0.0454 kcal/mol
n (binding stoichiometry) ([1]; PBS pH 7.4, 25°C): 0.78±0.02
ΔH ([1]; PBS pH 7.4, 25°C): -21.8 ± 1.36 kcal/mol
ΔG [1, 5]: -11.4 kcal/mol
ΔS ([1]; PBS pH 7.4, 25°C, calculated estimate (Table 1)): -0.0359 kcal/mol
ΔS [1, 6]: −0.15 kJ mol^−1 K^−1
inhibitory activity, fold more potent than N(3) derivative 1 ([2]; SPR Ki comparison): approximately 7 fold
SMILES: Cc1cc2nc3c(=O)[nH]c(=O)nc-3n(C[C@H](O)[C@H](O)[C@H](O)CO)c2cc1C [RF, riboflavin]
Kd ([3]; 0.01M phosphate buffer): 1.3 nM
Kd ([3]; 0.1 M phosphate buffer): 2 nM

Kd [4]: 14500 nM
koff [4]: 0.00149 s⁻¹
kon [4]: 103 M⁻¹ s⁻¹
inhibition of RfBP adsorption to the surface ([2]; RfBP 11.1 µM, ligand concentrations above ~500 µM): approximately 90%
SMILES: Cc1cc2nc3c(=O)n(CC(=O)NCCCN)c(=O)nc-3n(C[C@H](O)[C@H](O)[C@H](O)CO)c2cc1C [compound 1]
